Assays:
NCI-H1299 [1] = assay: Antiproliferative activity against human H1299 cells after 48 hrs by resazurin dye-based fluorescence assay; assay type: functional, cell-based; conditions: NCI-H1299, 48 h
In short: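 H1299 non-small-cell lung cells, kept subconfluent, passages 3–30, seeded 2000 cells/well; after 24 h exposed to serial concentrations in serum complete medium, 0.1% DMSO final, for 48 h. Resazurin then added, 16 h at 37 °C; fluorescence read at 544 nm excitation/595 nm emission, proportional to viable cells. IC50 from three repeats.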

[2] = target: T1, Heat shock protein HSP 90-alpha (Homo sapiens, UniProt P07900); assay: Inhibition of HSP90alpha in human H1299 cells assessed as decrease in AKT levels after 72 hrs by Western blot analysis; assay type: cell-based
In short: (§1)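 H1299 cells seeded in 15 cm dishes at 8 × 10⁴ cells/mL, 24 h, then treated at 7.5 and 15 µM for 72 h at 37 °C; DMSO-only controls. Lysed on ice 30 min, cleared at 10000 × g, protein by BCA. 25–100 µg run on 10% or 12% SDS-PAGE, blotted to nitrocellulose. Probed with antibodies to CDK2, EGFR, p-EGFR (Tyr1068), AKT, p-AKT, cleaved PARP; β-actin loading control; chemiluminescence; three repeats.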

[3] = target: T1, Heat shock protein HSP 90-alpha; assay: Inhibition of FITC-GA binding to N-terminal domain of HSP90alpha (unknown origin) after 5 hrs by fluorescence polarization assay
NCI-H1299 [4] = assay: Induction of apoptosis in human H1299 cells assessed as inhibition of expression of CDK2 after 72 hrs by Western blot analysis; assay type: functional, cell-based; in short: as §1
NCI-H1299 [5] = assay: Antiproliferative activity against human H1299 cells assessed as inhibition of cell viability after […] by resazurin dye-based fluorescence assay; assay type: functional
In short: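 H1299 cells, 2000/well, seeded 24 h, then exposed to serial compound concentrations in serum-containing complete medium for 48 h (DMSO vehicle, 0.1% final). Resazurin (2 mg/mL stock) added, 16 h at 37 °C. Fluorescence read at 544 nm ex / 595 nm em; RFU taken as proportional to living cells.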

[6] = target: T1, Heat shock protein HSP 90-alpha; assay: Inhibition of HSP90alpha in human H1299 cells assessed as decrease in phosphorylation of AKT after 72 hrs by Western blot analysis; assay type: cell-based; in short: as §1
[7] = target: T1, Heat shock protein HSP 90-alpha; assay: Inhibition of HSP90alpha in human H1299 cells assessed as decrease in EGFR levels after 72 hrs by Western blot analysis; assay type: cell-based; in short: as §1
[8] = target: T1, Heat shock protein HSP 90-alpha; assay: Inhibition of HSP90alpha in human H1299 cells assessed as decrease in phosphorylation of EGFR after 72 hrs by Western blot analysis; assay type: cell-based; in short: as §1
NCI-H1299 [9] = assay: Induction of apoptosis in human H1299 cells assessed as increase in cleaved PARP levels after 72 hrs by Western blot analysis; assay type: functional, cell-based; in short: as §1

Compound: Oc1ccc(-c2cn(Cc3ccccc3)cc2-c2ccc(O)cc2)cc1
- IC50 (NCI-H1299 [1]): 26.9 µM

Compound: COc1ccccc1Cn1cc(-c2ccc(O)cc2)c(-c2ccc(O)cc2)c1
- IC50 (NCI-H1299 [1]): 23.1 µM

Compound: COc1ccc(-c2cn(Cc3ccccc3O)cc2-c2ccc(OC)cc2)cc1
- IC50 (NCI-H1299 [1]): 20.8 µM

Compound: COc1cc(-c2cn(Cc3ccc(O)cc3)cc2-c2cc(OC)c(OC)c(OC)c2)cc(OC)c1OC
- IC50 (NCI-H1299 [1]): > 100 µM

Compound: C=CCNC1=C2C[C@@H](C)C[C@H](OC)[C@H](O)[C@@H](C)/C=C(\C)[C@H](OC(N)=O)[C@@H](OC)/C=C\C=C(/C)C(=O)NC(=CC1=O)C2=O [TANESPIMYCIN]
- IC50 (NCI-H1299 [1]): 0.2 µM

Compound: COc1ccc(Cn2cc(-c3ccc(O)c(O)c3)c(-c3ccc(O)c(O)c3)c2)cc1OC
- inhibition [2]: Dose-dependent effect
- IC50 [3]: 0.374 µM
- inhibition (NCI-H1299 [4]): Dose-dependent effect
- inhibition (NCI-H1299 [5]): Dose-dependent effect
- inhibition [6]: Dose-dependent effect
- IC50 (NCI-H1299 [1]): 10.5 µM
- inhibition [7]: Dose-dependent effect
- inhibition [8]: Dose-dependent effect
- Activity (NCI-H1299 [9]): Dose-dependent effect

Compound: COc1ccc(Cn2cc(-c3ccc(O)cc3)c(-c3ccc(O)cc3)c2)cc1
- IC50 (NCI-H1299 [1]): 37.3 µM

Compound: COc1ccccc1Cn1cc(-c2ccc(O)c(O)c2)c(-c2ccc(O)c(O)c2)c1
- IC50 (NCI-H1299 [1]): 8.6 µM

Compound: COc1ccc(-c2cn(Cc3ccc(O)c(O)c3)cc2-c2ccc(OC)cc2)cc1
- inhibition (NCI-H1299 [5]): Dose-dependent effect
- IC50 (NCI-H1299 [1]): 19.1 µM

Compound: COc1cc(Cn2cc(-c3ccc(O)c(O)c3)c(-c3ccc(O)c(O)c3)c2)cc(OC)c1OC
- inhibition [2]: Dose-dependent effect
- IC50 [3]: 0.852 µM
- inhibition (NCI-H1299 [4]): Dose-dependent effect
- inhibition (NCI-H1299 [5]): Dose-dependent effect
- inhibition [6]: Dose-dependent effect
- IC50 (NCI-H1299 [1]): 13.2 µM
- inhibition [7]: Dose-dependent effect
- inhibition [8]: Dose-dependent effect
- Activity (NCI-H1299 [9]): Dose-dependent effect

Compound: COc1ccc(Cn2cc(-c3ccc(O)cc3)c(-c3ccc(O)cc3)c2)c(OC)c1
- IC50 (NCI-H1299 [1]): 31.6 µM

Compound: COc1cc(-c2cn(Cc3ccc(O)c(O)c3)cc2-c2cc(OC)c(OC)c(OC)c2)cc(OC)c1OC
- IC50 (NCI-H1299 [1]): 29.2 µM

Compound: COc1ccc(Cn2cc(-c3ccc(O)cc3)c(-c3ccc(O)cc3)c2)cc1OC
- inhibition (NCI-H1299 [5]): Dose-dependent effect
- IC50 (NCI-H1299 [1]): 29.2 µM

Compound: COc1ccc(Cn2cc(-c3ccc(O)c(O)c3)c(-c3ccc(O)c(O)c3)c2)cc1
- inhibition [2]: Dose-dependent effect
- IC50 [3]: 0.752 µM
- inhibition (NCI-H1299 [4]): Dose-dependent effect
- inhibition (NCI-H1299 [5]): Dose-dependent effect
- inhibition [6]: Dose-dependent effect
- IC50 (NCI-H1299 [1]): 8.3 µM
- inhibition [7]: Dose-dependent effect
- inhibition [8]: Dose-dependent effect
- Activity (NCI-H1299 [9]): Dose-dependent effect

Compound: COc1cccc(Cn2cc(-c3ccc(O)cc3)c(-c3ccc(O)cc3)c2)c1
- IC50 (NCI-H1299 [1]): 25.3 µM

Compound: COc1ccc(-c2cn(Cc3ccc(O)cc3)cc2-c2ccc(OC)c(OC)c2)cc1OC
- IC50 (NCI-H1299 [1]): 30.6 µM

Compound: COc1ccc(-c2cn(Cc3ccc(O)c(O)c3)cc2-c2ccc(OC)c(OC)c2)cc1OC
- IC50 (NCI-H1299 [1]): 23.4 µM

Compound: COc1ccc(Cn2cc(-c3ccc(O)cc3)c(-c3ccc(O)cc3)c2)c(OC)c1OC
- IC50 (NCI-H1299 [1]): 25.1 µM

Compound: COc1ccc(-c2cn(Cc3ccc(O)cc3)cc2-c2ccc(OC)cc2)cc1
- IC50 (NCI-H1299 [1]): 20.5 µM

From ChEMBL document CHEMBL4033642, “Design and synthesis of neolamellarin a derivatives targeting heat shock protein 90” (Eur J Med Chem, 2017)
